Data set [1] has as its target T1, Tyrosine-protein kinase Mer (Mus musculus, UniProt Q60805).
T1 sequence (Q60805 whole entry): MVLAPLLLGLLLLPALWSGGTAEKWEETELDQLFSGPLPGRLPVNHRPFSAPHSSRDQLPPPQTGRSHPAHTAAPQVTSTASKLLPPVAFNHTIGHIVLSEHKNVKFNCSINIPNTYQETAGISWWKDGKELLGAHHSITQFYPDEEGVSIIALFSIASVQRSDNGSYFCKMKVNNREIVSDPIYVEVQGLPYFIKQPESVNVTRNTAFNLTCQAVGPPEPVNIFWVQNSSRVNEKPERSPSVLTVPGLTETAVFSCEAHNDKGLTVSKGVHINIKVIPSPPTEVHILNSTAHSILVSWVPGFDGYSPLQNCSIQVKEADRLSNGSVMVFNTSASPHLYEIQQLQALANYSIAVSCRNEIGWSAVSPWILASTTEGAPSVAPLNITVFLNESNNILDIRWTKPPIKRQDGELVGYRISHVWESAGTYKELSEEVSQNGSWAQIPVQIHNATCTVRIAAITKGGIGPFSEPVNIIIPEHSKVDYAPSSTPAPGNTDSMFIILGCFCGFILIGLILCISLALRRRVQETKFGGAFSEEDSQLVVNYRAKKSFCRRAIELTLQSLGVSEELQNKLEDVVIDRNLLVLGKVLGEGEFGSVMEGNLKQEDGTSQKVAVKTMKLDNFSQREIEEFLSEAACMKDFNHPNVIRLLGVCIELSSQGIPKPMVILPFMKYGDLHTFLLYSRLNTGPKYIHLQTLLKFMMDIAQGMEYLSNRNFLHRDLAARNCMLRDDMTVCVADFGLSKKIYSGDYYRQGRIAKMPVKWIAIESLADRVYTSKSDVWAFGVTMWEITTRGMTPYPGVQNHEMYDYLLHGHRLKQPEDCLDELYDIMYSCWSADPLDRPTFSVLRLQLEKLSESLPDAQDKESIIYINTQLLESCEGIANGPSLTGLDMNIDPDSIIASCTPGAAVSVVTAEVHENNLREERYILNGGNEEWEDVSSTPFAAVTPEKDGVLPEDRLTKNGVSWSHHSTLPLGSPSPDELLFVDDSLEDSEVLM
Briefly: Inhibition of Mer in mouse BaF3 cells. It is filed as cell-based.

The subject of a further data set is BaF3. Briefly: Ratio of IC50 for Mer in mouse BaF3 cells to IC50 for Axl in mouse BaF3 cells. It counts as cell-based.
Data set [2] can be described thus: Solubility in PBS. It is filed as physicochemical. An outline of the steps: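 Solubility measured in Dulbecco's phosphate-buffered saline.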
A further data set addresses T2, CYP1A2 (Homo sapiens, UniProt P05177).
T2 sequence (P05177 whole entry): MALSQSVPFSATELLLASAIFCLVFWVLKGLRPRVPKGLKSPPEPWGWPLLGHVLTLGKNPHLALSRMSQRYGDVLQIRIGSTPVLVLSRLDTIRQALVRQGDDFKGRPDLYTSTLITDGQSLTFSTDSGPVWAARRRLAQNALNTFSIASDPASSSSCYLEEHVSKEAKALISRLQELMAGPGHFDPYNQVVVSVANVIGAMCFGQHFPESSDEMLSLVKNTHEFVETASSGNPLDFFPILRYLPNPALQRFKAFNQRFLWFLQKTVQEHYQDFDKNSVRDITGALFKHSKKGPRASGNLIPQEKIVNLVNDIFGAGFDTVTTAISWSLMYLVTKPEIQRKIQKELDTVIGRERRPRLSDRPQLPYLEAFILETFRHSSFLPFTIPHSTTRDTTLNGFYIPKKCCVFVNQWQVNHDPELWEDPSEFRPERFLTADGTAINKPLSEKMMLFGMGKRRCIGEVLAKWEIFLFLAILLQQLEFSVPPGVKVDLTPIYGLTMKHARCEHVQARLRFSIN
Briefly: Time dependent inhibition of CYP1A2 in human liver microsomes assessed as enzyme remaining activity using cocktail of probe CYP as substrate at 50 uM. It counts as ADME. The settings on record: probe cocktail of CYP probe substrates, read-out: Activity. An outline of the steps: (§1)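 Time-dependent CYP inhibition in human liver microsomes, with test compound at 50 µM and a cocktail of probe CYP substrates.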

Another data set deals with T3, CYP2C8 (Homo sapiens, UniProt P10632).
T3 sequence (P10632 whole entry): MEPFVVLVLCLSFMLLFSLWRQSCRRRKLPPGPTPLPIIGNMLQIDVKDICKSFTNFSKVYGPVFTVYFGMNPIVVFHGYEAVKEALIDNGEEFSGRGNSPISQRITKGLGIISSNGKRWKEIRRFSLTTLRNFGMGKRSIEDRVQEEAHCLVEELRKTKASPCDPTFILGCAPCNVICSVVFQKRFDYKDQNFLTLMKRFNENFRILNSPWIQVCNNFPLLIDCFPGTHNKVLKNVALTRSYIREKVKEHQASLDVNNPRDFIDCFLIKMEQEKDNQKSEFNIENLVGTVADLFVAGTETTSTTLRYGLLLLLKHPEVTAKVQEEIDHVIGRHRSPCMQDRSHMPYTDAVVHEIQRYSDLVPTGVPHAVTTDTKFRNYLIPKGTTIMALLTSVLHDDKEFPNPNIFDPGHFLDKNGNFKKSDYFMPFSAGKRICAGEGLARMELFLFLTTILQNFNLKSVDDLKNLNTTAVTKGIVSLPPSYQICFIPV
Nature of the data set: Time dependent inhibition of CYP2C8 in human liver microsomes assessed as enzyme remaining activity using cocktail of probe CYP as substrate at 50 uM. It is filed as ADME. The settings on record: probe cocktail of CYP probe substrates, read-out: Activity. The method, boiled down:
as §1
Background: Liver microsomes are a subcellular fraction often used to study metabolism.

The test system of another data set is CYP3A. Briefly: Time dependent inhibition of CYP3A in human liver microsomes assessed as enzyme remaining activity using cocktail of probe CYP as substrate at 50 uM. It counts as ADME. The conditions noted are these: probe cocktail of CYP probe substrates, read-out: Activity. An outline of the steps:
as §1

Data set [3] can be described thus: Cmax in CAnN.Cg-Foxnlnu/CrlCrlj mouse plasma at 50 mg/kg, po single dose measured up to 24 hrs by liquid chromatography tandem mass spectrometry. It is filed as ADME, organism-based. On the set-up: route oral, dose 50 mg/kg, time <=24.
A short description of data set [4]: AUC (0 to 24 hrs) in CAnN.Cg-Foxnlnu/CrlCrlj mouse plasma at 50 mg/kg, po single dose measured up to 24 hrs by liquid chromatography tandem mass spectrometry. It is filed as ADME, organism-based. On the set-up: route oral, dose 50 mg/kg, time <=24.
The nature of data set [5]: Tmax in CAnN.Cg-Foxnlnu/CrlCrlj mouse plasma at 50 mg/kg, po single dose measured up to 24 hrs by liquid chromatography tandem mass spectrometry. It is filed as ADME, organism-based.
Data set [6] is described as follows: AUC (0 to 24 hrs) in CAnN.Cg-Foxnlnu/CrlCrlj mouse plasma at 25 mg/kg, po single dose measured up to 24 hrs by liquid chromatography tandem mass spectrometry. It is filed as ADME, organism-based. On the set-up: route oral, dose 25 mg/kg, time <=24.
A short description of data set [7]: AUC (0 to 24 hrs) in CAnN.Cg-Foxnlnu/CrlCrlj mouse plasma at 100 mg/kg, po single dose measured up to 24 hrs by liquid chromatography tandem mass spectrometry. It counts as ADME, organism-based. Further details: route oral, dose 100 mg/kg, time <=24.

By IC50 is commonly meant the point on the concentration scale where inhibition reaches its midpoint. Higher therefore signals a need for much substance. What is called solubility is how much of the substance goes into solution per volume. What is called Cmax is the highest concentration seen after dosing. By AUC(0-t) is commonly meant exposure summed from dosing to a finite time, without extrapolation to infinity. A word on the Tmax: it is the time from dosing to the highest level.

Converted amounts (≈) assume the structure as drawn.

In turn, `Cc1ccc(-n2c(=O)c(C(=O)Nc3ccc(Oc4ncnc5c4CCN(CC4CCN(C)CC4)C5)c(F)c3)cn(C3CCCC3)c2=O)nc1` yielded a half-maximal inhibitory concentration (IC50) in data set [1] of 180 nM. Also, the Ratio IC50 with BaF3 was 6.4. The molecule also had a solubility in data set [2] of 83 µM (≈ 55.5 µg/mL). The activity at 50 µM at CYP1A2 came to 82%; at CYP2C8, 84%; in the data set with CYP3A, 51%. In data set [3], this molecule came in with a Cmax of 5290 ng/mL. The results for the AUC(0-t) in data set [4], in data set [6] and in data set [7] were 56700 ng·h/mL, 22900 ng·h/mL and 110000 ng·h/mL, respectively. In data set [5], the Tmax turned out to be 1 h.

For the origin of these results see ChEMBL document CHEMBL4823291, “Discovery of 5,6,7,8-tetrahydropyrido[3,4-d]pyrimidine derivatives as novel selective Axl inhibitors” (Bioorg Med Chem Lett, 2021).
